Results as given in ChEMBL document CHEMBL1145801, “Inhibition of Cdc25 phosphatases by indolyldihydroxyquinones” (J Med Chem, 2003).

What was measured:
[1] = target: T1, M-phase inducer phosphatase 3 (Homo sapiens) (UniProt P30307); assay: Percent inhibition of cell division cycle 25 degree C at 50 uM
T1 sequence (whole entry): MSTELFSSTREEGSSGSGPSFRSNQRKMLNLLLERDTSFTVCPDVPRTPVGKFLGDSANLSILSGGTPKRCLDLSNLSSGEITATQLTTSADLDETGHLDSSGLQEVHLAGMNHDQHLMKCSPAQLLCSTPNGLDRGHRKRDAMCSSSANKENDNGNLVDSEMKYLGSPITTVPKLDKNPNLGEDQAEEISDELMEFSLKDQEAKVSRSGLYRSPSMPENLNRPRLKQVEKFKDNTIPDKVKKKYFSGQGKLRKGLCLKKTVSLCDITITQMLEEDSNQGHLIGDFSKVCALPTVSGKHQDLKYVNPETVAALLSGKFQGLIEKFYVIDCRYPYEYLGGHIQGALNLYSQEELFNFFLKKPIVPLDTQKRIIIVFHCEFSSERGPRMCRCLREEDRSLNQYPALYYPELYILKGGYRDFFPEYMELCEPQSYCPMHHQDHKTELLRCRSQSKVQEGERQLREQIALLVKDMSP
Outline: (§1)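 Single-point screen at 50 μM inhibitor against Cdc25A, Cdc25B or Cdc25C with 50 μM 3-O-methylfluorescein phosphate, product followed at 477 nm in time-dependent assays. Activity was compared with a simultaneous no-inhibitor control, and selected compounds were run in duplicate (average error ±7%).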

[2] = target: T2, M-phase inducer phosphatase 2 (Homo sapiens) (UniProt P30305); assay: Percent inhibition of cell division cycle 25B at 50 uM; outline: as §1
T2 sequence (whole entry): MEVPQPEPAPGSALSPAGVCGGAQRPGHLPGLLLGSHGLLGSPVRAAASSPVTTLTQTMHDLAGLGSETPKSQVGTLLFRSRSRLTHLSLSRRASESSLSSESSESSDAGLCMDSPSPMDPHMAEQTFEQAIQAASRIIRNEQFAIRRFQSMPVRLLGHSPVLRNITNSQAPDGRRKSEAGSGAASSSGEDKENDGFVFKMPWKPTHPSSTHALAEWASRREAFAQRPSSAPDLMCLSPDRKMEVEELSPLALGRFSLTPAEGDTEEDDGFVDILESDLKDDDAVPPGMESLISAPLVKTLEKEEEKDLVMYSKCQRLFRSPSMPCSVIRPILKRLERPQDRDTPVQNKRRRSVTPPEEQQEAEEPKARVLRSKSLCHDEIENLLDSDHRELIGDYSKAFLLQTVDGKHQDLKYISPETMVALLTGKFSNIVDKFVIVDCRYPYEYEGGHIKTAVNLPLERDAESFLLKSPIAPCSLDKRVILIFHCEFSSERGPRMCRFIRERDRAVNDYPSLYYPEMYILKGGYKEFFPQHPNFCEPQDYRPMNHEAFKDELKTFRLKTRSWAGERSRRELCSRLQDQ

[3] = target: T3, M-phase inducer phosphatase 1 (Homo sapiens) (UniProt P30304); assay: Percent inhibition of cell division cycle 25A at 50 uM; outline: as §1
T3 sequence (whole entry): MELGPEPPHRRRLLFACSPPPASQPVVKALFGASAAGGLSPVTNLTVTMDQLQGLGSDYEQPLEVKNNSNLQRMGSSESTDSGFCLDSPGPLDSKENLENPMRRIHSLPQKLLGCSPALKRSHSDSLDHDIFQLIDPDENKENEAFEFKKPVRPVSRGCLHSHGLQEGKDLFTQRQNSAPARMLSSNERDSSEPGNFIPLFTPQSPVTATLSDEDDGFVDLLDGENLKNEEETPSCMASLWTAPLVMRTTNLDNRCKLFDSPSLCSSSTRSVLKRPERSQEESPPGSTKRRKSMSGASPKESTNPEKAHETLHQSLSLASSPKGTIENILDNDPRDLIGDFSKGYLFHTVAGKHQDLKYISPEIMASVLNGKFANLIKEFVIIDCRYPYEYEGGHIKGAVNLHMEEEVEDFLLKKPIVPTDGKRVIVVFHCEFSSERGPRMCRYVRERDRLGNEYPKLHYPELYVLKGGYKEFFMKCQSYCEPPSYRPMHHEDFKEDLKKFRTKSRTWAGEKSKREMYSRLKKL

O=C1C=C(O)C(=O)C(c2c[nH]c3cccc(OCc4ccccc4)c23)=C1O
inhibition [1]: 2% | inhibition [2]: 0% | inhibition [3]: 48%

O=C1C=C(O)C(=O)C(c2c[nH]c3cc4c(cc23)OCO4)=C1O
inhibition [1]: 63% | inhibition [2]: 88% | inhibition [3]: 99%

COc1cccc2[nH]cc(C3=C(O)C(O)=CC(=O)C3=O)c12
inhibition [1]: 19% | inhibition [2]: 21% | inhibition [3]: 40%

Cc1ccc2c(C3=C(O)C(O)=CC(=O)C3=O)c[nH]c2c1C
inhibition [1]: 20% | inhibition [2]: 32% | inhibition [3]: 9%

O=C1C=C(O)C(=O)C(c2c[nH]c3cc(F)ccc23)=C1O
inhibition [1]: 48% | inhibition [2]: 90% | inhibition [3]: 97%

Cc1[nH]c2c(C)cccc2c1C1=C(O)C(O)=CC(=O)C1=O
inhibition [1]: 0% | inhibition [2]: 0% | inhibition [3]: 0%

O=C1C=C(O)C(=O)C(c2c[nH]c3cccc(Br)c23)=C1O
inhibition [1]: 54% | inhibition [2]: 6% | inhibition [3]: 51%

Cc1ccc2c(C3=C(O)C(O)=CC(=O)C3=O)c(C)[nH]c2c1
inhibition [1]: 0% | inhibition [2]: 16% | inhibition [3]: 0%

CC1(c2[nH]c3ccccc3c2C2=C(O)C(O)=CC(=O)C2=O)CCCCC1
inhibition [1]: 22% | inhibition [2]: 11% | inhibition [3]: 44%

Cc1ccc2[nH]c(C)c(C3=C(O)C(O)=CC(=O)C3=O)c2c1
inhibition [1]: 25% | inhibition [2]: 20% | inhibition [3]: 18%

Cc1cccc2[nH]cc(C3=C(O)C(O)=CC(=O)C3=O)c12
inhibition [1]: 28% | inhibition [2]: 9% | inhibition [3]: 39%

C=CC(C)(C)c1[nH]c2ccccc2c1C1=C(O)C(O)=CC(=O)C1=O
inhibition [1]: 21% | inhibition [2]: 0% | inhibition [3]: 12%

O=C1C=C(O)C(=O)C(c2c[nH]c3c(Cl)cccc23)=C1O
inhibition [1]: 54% | inhibition [2]: 23% | inhibition [3]: 0%

Cc1[nH]c2ccccc2c1C1=C(O)C(O)=CC(=O)C1=O
inhibition [1]: 5% | inhibition [2]: 9% | inhibition [3]: 24%

CCc1[nH]c2ccccc2c1C1=C(O)C(O)=CC(=O)C1=O
inhibition [1]: 14% | inhibition [2]: 36% | inhibition [3]: 15%

O=C1C=C(O)C(=O)C(c2c[nH]c3ccc(Cl)cc23)=C1O
inhibition [1]: 45% | inhibition [2]: 32% | inhibition [3]: 59%

COc1ccc2[nH]cc(C3=C(O)C(O)=CC(=O)C3=O)c2c1
inhibition [1]: 0% | inhibition [2]: 0% | inhibition [3]: 0%

O=C1C=C(O)C(=O)C(c2c[nH]c3c(Br)cccc23)=C1O
inhibition [1]: 11% | inhibition [2]: 45% | inhibition [3]: 11%

Cc1cccc2c(C3=C(O)C(O)=CC(=O)C3=O)c[nH]c12
inhibition [1]: 1% | inhibition [2]: 0% | inhibition [3]: 0%

CC(C)c1[nH]c2ccccc2c1C1=C(O)C(O)=CC(=O)C1=O
inhibition [1]: 0% | inhibition [2]: 13% | inhibition [3]: 7%

Cc1[nH]c2ccc(Cl)cc2c1C1=C(O)C(O)=CC(=O)C1=O
inhibition [1]: 30% | inhibition [2]: 42% | inhibition [3]: 0%

Cc1ccc2c(C3=C(O)C(O)=CC(=O)C3=O)c[nH]c2c1
inhibition [1]: 28% | inhibition [2]: 16% | inhibition [3]: 66%

O=C1C=C(O)C(=O)C(c2c(-c3ccccc3)[nH]c3ccccc23)=C1O
inhibition [1]: 18% | inhibition [2]: 38% | inhibition [3]: 40%

O=C1C=C(O)C(=O)C(c2c[nH]c3ccc(F)cc23)=C1O
inhibition [1]: 23% | inhibition [2]: 32% | inhibition [3]: 39%

COc1ccc2[nH]c(C)c(C3=C(O)C(O)=CC(=O)C3=O)c2c1
inhibition [1]: 31% | inhibition [2]: 0% | inhibition [3]: 0%

COc1cc2[nH]cc(C3=C(O)C(O)=CC(=O)C3=O)c2cc1OC
inhibition [1]: 20% | inhibition [2]: 19% | inhibition [3]: 54%

CC(C)(C)c1[nH]c2ccccc2c1C1=C(O)C(O)=CC(=O)C1=O
inhibition [1]: 0% | inhibition [2]: 11% | inhibition [3]: 30%

O=C1C=C(O)C(=O)C(c2c[nH]c3cccc(F)c23)=C1O
inhibition [1]: 0% | inhibition [2]: 5% | inhibition [3]: 20%
